Data taken from ChEMBL document CHEMBL4316595, “Synthesis and structure-activity relationship studies of parthenolide derivatives as potential anti-triple negative breast cancer agents” (Eur J Med Chem, 2019).
Where a name gives a salt, the structure may show the parent alone. Activity calls are given as the source filed them. No cut-off for these calls is given here.

How the values were obtained:
[1] = system: 4T1; assay: Antiproliferative activity against mouse 4T1 cells measured after 72 hrs by MTT assay; format: functional, cell-based; conditions: 4T1, 72 h
In short: (§1)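 MTT antiproliferation assay on human breast cancer lines MDA-MB-231, SUM-159, MCF-7 and Bcap-37 and on mouse 4T1 breast cancer cells. IC50 values were taken from the MTT read-out. Adriamycin served as the positive control.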

[2] = system: Bcap37; assay: Antiproliferative activity against human Bcap37 cells measured after 72 hrs by MTT assay; format: functional, cell-based; conditions: Bcap37, 72 h; in short: as §1
[3] = system: MCF7; assay: Antiproliferative activity against human MCF7 cells measured after 72 hrs by MTT assay; format: functional, cell-based; conditions: MCF7, 72 h; in short: as §1
[4] = system: MDA-MB-231; assay: Antiproliferative activity against human MDA-MB-231 cells measured after 72 hrs by MTT assay; format: functional, cell-based; conditions: MDA-MB-231, 72 h; in short: as §1
[5] = system: SUM-159-PT; assay: Antiproliferative activity against human SUM159 cells measured after 72 hrs by MTT assay; format: functional, cell-based; in short: as §1
[6] = system: MDA-MB-231; assay: Potency index, ratio of parthenolide IC50 to test compound IC50 for human MDA-MB-231 cells; format: functional
[7] = Therapeutic index, ratio of IC50 for mouse 3T3 cells to IC50 for mouse 4T1 cells; format: toxicity; conditions: 3T3 cells and 4T1 cells, read-out: Ratio IC50
[8] = system: SUM-159-PT; assay: Cell cycle arrest in human SUM159 cells assessed as down regulation of CHK1 expression at 0.1 to 0.2 uM measured after 48 hrs by Western blot analysis; format: functional, cell-based
[9] = system: SUM-159-PT; assay: Cell cycle arrest in human SUM159 cells assessed as decrease in S-phase accumulation measured after 48 hrs by propidium iodide staining based flow cytometry
[10] = molecular target: Cyclin-dependent kinase 1 (Homo sapiens) (UniProt P06493); assay: Inhibition of CDC2 phosphorylation in human SUM159 cells at 0.1 to 0.2 uM measured after 48 hrs by Western blot analysis; format: cell-based
[11] = system: SUM-159-PT; assay: Induction of apoptosis in human SUM159 cells assessed as increase in Bax expression measured after 48 hrs by Western blot analysis; format: functional, cell-based
[12] = system: SUM-159-PT; assay: Cell cycle arrest in human SUM159 cells assessed as down regulation of CHK2 expression at 0.1 to 0.2 uM measured after 48 hrs by Western blot analysis; format: functional, cell-based
[13] = system: SUM-159-PT; assay: Induction of apoptosis in human SUM159 cells assessed as necrotic cells at 0.2 uM measured after 48 hrs by Annexin-V APC/propidium iodide staining based flow cytometry (reference value: 0.152%); format: functional
In short: (§2)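 SUM-159 cells were exposed at 0, 0.2 and 0.5 µM, then stained with annexin V/PI and analysed by flow cytometry. Early apoptosis was annexin V+/PI−, late apoptosis annexin V+/PI+, and total apoptosis was the sum of the two.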

[14] = system: SUM-159-PT; assay: Induction of apoptosis in human SUM159 cells assessed as necrotic cells at 0.5 uM measured after 48 hrs by Annexin-V APC/propidium iodide staining based flow cytometry (reference value: 0.152%); format: functional; in short: as §2
[15] = system: SUM-159-PT; assay: Induction of apoptosis in human SUM159 cells assessed as early apoptotic cells at 0.2 uM measured after 48 hrs by Annexin-V APC/propidium iodide staining based flow cytometry (reference value: 2.5%); format: functional; in short: as §2
[16] = system: SUM-159-PT; assay: Induction of apoptosis in human SUM159 cells assessed as increase in cytochrome-C release measured after 48 hrs by Western blot analysis; format: functional, cell-based
[17] = system: SUM-159-PT; assay: Potency index, ratio of parthenolide IC50 to test compound IC50 for human SUM159 cells; format: functional
[18] = molecular target: Serine/threonine-protein kinase Chk2 (Homo sapiens) (UniProt O96017); assay: Inhibition of Chk2 phosphorylation in human SUM159 cells at 0.1 to 0.2 uM measured after 48 hrs by Western blot analysis; format: cell-based
[19] = system: Bcap37; assay: Potency index, ratio of parthenolide IC50 to test compound IC50 for human Bcap37 cells; format: functional
[20] = system: SUM-159-PT; assay: Induction of apoptosis in human SUM159 cells assessed as increase in cleaved caspase-9 measured after 48 hrs by Western blot analysis; format: functional, cell-based
[21] = system: MCF7; assay: Potency index, ratio of parthenolide IC50 to test compound IC50 for human MCF7 cells; format: functional
[22] = system: SUM-159-PT; assay: Induction of apoptosis in human SUM159 cells assessed as late apoptotic cells at 0.2 uM measured after 48 hrs by Annexin-V APC/propidium iodide staining based flow cytometry (reference value: 1.45%); format: functional; in short: as §2
[23] = system: SUM-159-PT; assay: Cell cycle arrest in human SUM159 cells assessed as up regulation of P27 expression at 0.1 to 0.2 uM measured after 48 hrs by Western blot analysis; format: functional, cell-based
[24] = system: 4T1; assay: Potency index, ratio of parthenolide IC50 to test compound IC50 for mouse 4T1 cells; format: functional
[25] = system: SUM-159-PT; assay: Induction of apoptosis in human SUM159 cells assessed as increase in Bim expression measured after 48 hrs by Western blot analysis; format: functional, cell-based
[26] = molecular target: T1, Serine/threonine-protein kinase Chk1 (Homo sapiens) (UniProt O14757); assay: Inhibition of Chk1 phosphorylation in human SUM159 cells at 0.1 to 0.2 uM measured after 48 hrs by Western blot analysis; format: cell-based
T1 sequence (whole entry): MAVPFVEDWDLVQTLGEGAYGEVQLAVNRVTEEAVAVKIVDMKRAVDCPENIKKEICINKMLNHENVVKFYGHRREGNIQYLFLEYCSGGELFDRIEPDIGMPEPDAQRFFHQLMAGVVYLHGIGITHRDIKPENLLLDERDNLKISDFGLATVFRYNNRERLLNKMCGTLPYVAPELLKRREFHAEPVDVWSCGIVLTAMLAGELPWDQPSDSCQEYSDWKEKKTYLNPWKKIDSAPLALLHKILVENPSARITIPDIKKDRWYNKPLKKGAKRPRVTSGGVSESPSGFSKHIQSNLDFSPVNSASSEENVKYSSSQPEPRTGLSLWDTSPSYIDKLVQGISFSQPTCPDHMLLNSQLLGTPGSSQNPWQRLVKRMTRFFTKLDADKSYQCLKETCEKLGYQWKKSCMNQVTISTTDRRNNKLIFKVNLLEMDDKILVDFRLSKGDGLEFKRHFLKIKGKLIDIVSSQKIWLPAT

[27] = system: SUM-159-PT; assay: Induction of apoptosis in human SUM159 cells assessed as viable cells at 0.2 uM measured after 48 hrs by Annexin-V APC/propidium iodide staining based flow cytometry (reference value: 95.9%); format: functional; conditions: read-out: Activity; in short: as §2
[28] = system: SUM-159-PT; assay: Induction of apoptosis in human SUM159 cells assessed as early apoptotic cells at 0.5 uM measured after 48 hrs by Annexin-V APC/propidium iodide staining based flow cytometry (reference value: 2.5%); format: functional; in short: as §2
[29] = system: SUM-159-PT; assay: Cell cycle arrest in human SUM159 cells assessed as increase in G1-phase accumulation at […] measured after 48 hrs by propidium iodide staining based flow cytometry; format: functional
In short: (§3)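 SUM-159 cells were treated for 48 h. Cell cycle distribution (G1, S, G2/M) was measured by flow cytometry and compared with an untreated control group.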

[30] = system: NIH3T3; assay: Cytotoxicity against mouse 3T3 cells measured after 72 hrs by MTT assay; format: cell-based; conditions: NIH3T3, 72 h
In short: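 Cytotoxicity was measured by MTT on normal 3T3 mouse embryonic fibroblasts, with IC50 from the MTT read-out.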

[31] = system: SUM-159-PT; assay: Induction of apoptosis in human SUM159 cells assessed as viable cells at 0.5 uM measured after 48 hrs by Annexin-V APC/propidium iodide staining based flow cytometry (reference value: 95.9%); format: functional; conditions: read-out: Activity; in short: as §2
[32] = system: SUM-159-PT; assay: Cell cycle arrest in human SUM159 cells assessed as decrease in G2/M-phase accumulation at […] measured after 48 hrs by propidium iodide staining based flow cytometry; format: functional; in short: as §3
[33] = system: SUM-159-PT; assay: Induction of apoptosis in human SUM159 cells assessed as late apoptotic cells at 0.5 uM measured after 48 hrs by Annexin-V APC/propidium iodide staining based flow cytometry (reference value: 1.45%); format: functional; in short: as §2
[34] = system: MDA-MB-231; assay: Antiproliferative activity against human MDA-MB-231 cells co-treated with melampomagnolide B at 1:1 molar ratio measured after 72 hrs by MTT assay; conditions: MDA-MB-231, 72 h

Chain of Serine/threonine-protein kinase Chk2 (Homo sapiens) (O96017 whole entry): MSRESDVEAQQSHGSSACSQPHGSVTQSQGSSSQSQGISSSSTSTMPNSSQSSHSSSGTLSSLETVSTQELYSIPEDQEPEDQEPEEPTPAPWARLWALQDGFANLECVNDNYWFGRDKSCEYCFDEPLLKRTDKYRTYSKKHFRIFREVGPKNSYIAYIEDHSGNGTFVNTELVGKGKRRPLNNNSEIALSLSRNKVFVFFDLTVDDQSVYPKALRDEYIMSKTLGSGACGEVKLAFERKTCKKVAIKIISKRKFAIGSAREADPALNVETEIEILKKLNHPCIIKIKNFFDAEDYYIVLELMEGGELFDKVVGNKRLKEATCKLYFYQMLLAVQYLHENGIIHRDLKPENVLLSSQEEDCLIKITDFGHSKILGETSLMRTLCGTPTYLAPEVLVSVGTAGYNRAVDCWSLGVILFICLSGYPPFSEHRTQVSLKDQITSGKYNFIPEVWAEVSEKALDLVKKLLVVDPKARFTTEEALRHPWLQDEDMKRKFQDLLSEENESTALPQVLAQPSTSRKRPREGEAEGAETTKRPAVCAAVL
Chain of Cyclin-dependent kinase 1 (Homo sapiens) (P06493 whole entry, looked up): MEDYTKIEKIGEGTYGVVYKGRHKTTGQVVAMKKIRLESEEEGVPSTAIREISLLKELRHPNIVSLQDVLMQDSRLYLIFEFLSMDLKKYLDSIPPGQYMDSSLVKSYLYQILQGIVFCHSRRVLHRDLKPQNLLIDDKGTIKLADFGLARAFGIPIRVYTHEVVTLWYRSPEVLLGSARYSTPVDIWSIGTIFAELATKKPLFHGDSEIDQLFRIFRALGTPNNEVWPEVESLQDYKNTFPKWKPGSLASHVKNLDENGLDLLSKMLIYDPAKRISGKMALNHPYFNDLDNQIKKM

C=C1C(=O)O[C@H]2[C@H]1CC/C(COC(=O)/C=C/c1ccccc1C(F)(F)F)=C\CC[C@@]1(C)O[C@@H]21
IC50 [1]: 1160 nM
IC50 [2]: 1890 nM
IC50 [3]: 2010 nM
IC50 [4]: 740 nM
IC50 [5]: 850 nM

C=C1C(=O)O[C@H]2[C@H]1CC/C(COC(=O)/C=C/c1ccc(OC)cc1OC)=C\CC[C@@]1(C)O[C@@H]21
IC50 [1]: 1410 nM
IC50 [2]: 1150 nM
IC50 [3]: 890 nM
IC50 [4]: 550 nM
IC50 [5]: 800 nM

C=C1C(=O)O[C@H]2[C@H]1CC/C(COC(=O)/C=C/c1cc(OC)c(OC)c(OC)c1)=C\CC[C@@]1(C)O[C@@H]21
IC50 [1]: 630 nM
IC50 [2]: 1960 nM
IC50 [3]: 1390 nM
IC50 [4]: 950 nM
IC50 [5]: 860 nM

C=C1C(=O)O[C@H]2[C@H]1CC/C(COC(=O)/C=C/c1ccccc1OCC)=C\CC[C@@]1(C)O[C@@H]21
IC50 [1]: 180 nM
IC50 [2]: 420 nM
IC50 [3]: 290 nM
IC50 [4]: 340 nM
Ratio IC50 [6]: 10
IC50 [5]: 210 nM

C=C1C(=O)O[C@H]2[C@H]1CC/C(COC(=O)/C=C/c1c(OC)cccc1OC)=C\CC[C@@]1(C)O[C@@H]21
selectivity ratio [7]: 36.9
IC50 [1]: 220 nM
Activity [8]: Active
Activity [9]: Active
inhibition [10]: Active
Activity [11]: Active
IC50 [2]: 270 nM
Activity [12]: Active
Activity [13]: 0.029%
Activity [14]: 2.04%
Activity [15]: 2.93%
Activity [16]: Active
Ratio IC50 [17]: 11.6 - 18.6
inhibition [18]: Active
Ratio IC50 [19]: 11.6 - 18.6
Activity [20]: Active
Ratio IC50 [21]: 11.6 - 18.6
Activity [22]: 0.79%
Activity [23]: Active
IC50 [3]: 230 nM
Ratio IC50 [24]: 11.6 - 18.6
Activity [25]: Active
inhibition [26]: Active
IC50 [4]: 250 nM
viability at 0.2 µM [27]: 96.3%
Ratio IC50 [6]: 14
Activity [28]: 30.5%
Activity [29]: Active
IC50 [30]: 8130 nM
viability at 0.5 µM [31]: 61.3%
Activity [32]: Active
Activity [33]: 6.07%
IC50 [5]: 200 nM

C=C1C(=O)O[C@H]2[C@H]1CC/C(COC(=O)/C=C/c1ccccc1)=C\CC[C@@]1(C)O[C@@H]21
IC50 [4]: 1350 nM
Ratio IC50 [6]: 2

C=C1C(=O)O[C@H]2[C@H]1CC/C(COC(=O)/C=C/c1cccc(C(F)(F)F)c1)=C\CC[C@@]1(C)O[C@@H]21
IC50 [1]: 1480 nM
IC50 [2]: 1860 nM
IC50 [3]: 2150 nM
IC50 [4]: 830 nM
IC50 [5]: 640 nM

C=C1C(=O)O[C@@H]2C3O[C@]3(C)CC/C=C(\C)CC[C@@H]12 (some centres not stated)
IC50 [1]: 4090 nM
IC50 [2]: 4630 nM
Activity [14]: 0.049%
IC50 [3]: 2680 nM
IC50 [4]: 3480 nM
Activity [28]: 2.49%
viability at 0.5 µM [31]: 96.4%
Activity [33]: 1.1%
IC50 [5]: 3060 nM

COc1cccc2c1C(=O)c1c(O)c3c(c(O)c1C2=O)C[C@@](O)(C(=O)CO)C[C@@H]3O[C@H]1C[C@H](N)[C@H](O)[C@H](C)O1 [DOXORUBICIN HYDROCHLORIDE]
selectivity ratio [7]: 0.45
IC50 [1]: 800 nM
IC50 [4]: 800 nM
IC50 [30]: 360 nM

COc1cccc(OC)c1/C=C/C(=O)O
IC50 [34]: 3920 nM
IC50 [4]: > 50000 nM

C=C1C(=O)O[C@H]2[C@H]1CC/C(COC(=O)/C=C/c1ccccc1OC)=C\CC[C@@]1(C)O[C@@H]21
IC50 [1]: 520 nM
IC50 [2]: 680 nM
IC50 [3]: 420 nM
IC50 [4]: 460 nM
IC50 [5]: 350 nM

C=C1C(=O)O[C@H]2[C@H]1CC/C(COC(=O)/C=C/c1cc(OC)ccc1OC)=C\CC[C@@]1(C)O[C@@H]21
IC50 [1]: 340 nM
IC50 [2]: 550 nM
IC50 [3]: 260 nM
IC50 [4]: 260 nM
Ratio IC50 [6]: 14
IC50 [5]: 260 nM
